{"data": "Experimental data pooled from the literature", "cell line": "MV4-11", "observed": "cell growth or viability", "note": "Lines come from different studies, so protocols differ."}
{"Structure (SMILES)": "Cc1cc2c(C(=O)O)cccc2n1-c1nc2c(c(NCc3ccccc3)n1)CCCN2", "time": "72 h", "measurement": "IC50", "result": "800 nM"}
{"Structure (SMILES)": "COc1ccc(Nc2ncnc3c2ncn3Cc2ccc(C(=O)Nc3ccccc3N)cc2)cc1", "technique": "MTT", "time": "72 h", "measurement": "IC50", "result": "720 nM"}
{"Structure (SMILES)": "CONC(=O)c1cccc2c1cc(C)n2-c1nc2c(c(NCc3ccccc3)n1)CCCN2", "time": "72 h", "measurement": "IC50", "result": "400 nM"}
{"Structure (SMILES)": "Nc1cccc(-c2ccc3ncc(OCC4CCNCC4)nc3c2)c1", "technique": "XTT", "time": "7 days", "measurement": "EC50", "result": "≥ 28000 nM"}
{"Structure (SMILES)": "Nc1ccccc1NC(=O)c1ccc(Cn2cnc3c(Nc4ccc(Br)cc4F)ncnc32)cc1", "technique": "MTT", "time": "72 h", "measurement": "IC50", "result": "280 nM"}
{"Structure (SMILES)": "NCCNC(=O)c1ccc(-c2nc3ccc4[nH]ncc4c3c3c2CCCC3)cc1", "technique": "resazurin", "time": "72 h", "measurement": "GI50", "result": "480 nM"}
{"Structure (SMILES)": "O=C(NO)c1ccc(Cn2cnc3c(Nc4cccc([N+](=O)[O-])c4)ncnc32)cc1", "technique": "MTT", "time": "72 h", "measurement": "IC50", "result": "280 nM"}
{"Structure (SMILES)": "Cc1sc2c(c1C)C(c1ccc(Cl)cc1)=N[C@@H](CC(=O)NCCCCNC(=O)COc1cccc3c1C(=O)N(C1CCC(=O)NC1=O)C3=O)c1nnc(C)n1-2 (stereo partly shown)", "technique": "CCK-8", "time": "72 h", "measurement": "IC50", "result": "520 nM"}
{"Structure (SMILES)": "Cc1n[nH]c2ccc3nc(-c4ccc(C(=O)NCCN(C)C)cn4)c4c(c3c12)CCCCC4", "technique": "resazurin", "time": "72 h", "measurement": "GI50", "result": "132 nM"}
{"Structure (SMILES)": "c1ccc(COc2ccc(Nc3ccc4ncc(OCC5CCNCC5)nc4c3)cc2)cc1", "technique": "XTT", "time": "7 days", "measurement": "EC50", "result": "840 nM"}
{"Structure (SMILES)": "Cc1n[nH]c2ccc3nc(-c4ccc(C(=O)N(C)CCN(C)C)cc4)c4c(c3c12)CCC(C)(C)C4", "technique": "resazurin", "time": "72 h", "measurement": "GI50", "result": "258 nM"}
{"Structure (SMILES)": "c1cc(N2CCCCC2)ccc1Nc1cc2ncc(OCC3CCNCC3)nc2cc1-c1ccc(N2CCCCC2)cc1", "technique": "XTT", "time": "7 days", "measurement": "EC50", "result": "3000 nM"}
{"Structure (SMILES)": "CN(C)CCN(C)C(=O)c1ccc(-c2nc3ccc4[nH]ncc4c3c3c2CC(C)(C)CC3)cc1", "technique": "resazurin", "time": "72 h", "measurement": "GI50", "result": "1900 nM"}
{"Structure (SMILES)": "O=C(NO)c1ccc(Cn2cnc3c(Nc4ccc(F)c(Cl)c4)ncnc32)cc1", "technique": "MTT", "time": "72 h", "measurement": "IC50", "result": "1140 nM"}
{"Structure (SMILES)": "c1cc(-c2cc3ncc(OCC4CCNCC4)nc3cc2-c2cccc(N3CCCCC3)c2)cc(N2CCCCC2)c1", "technique": "XTT", "time": "7 days", "measurement": "EC50", "result": "1400 nM"}
{"Structure (SMILES)": "Cc1n[nH]c2ccc3nc(-c4ccc(C(=O)NCCN(C)C)nc4)c4c(c3c12)CCCCC4", "technique": "resazurin", "time": "72 h", "measurement": "GI50", "result": "181 nM"}
